Results taken from the RNAGym collection of RNA variant scans (doi:10.1126/science.aae0568).
This sample holds only a part of the variants without activity.

B1: tRNA (parent)
chain: GUUCCGUUGGCGUAAUGGUAACGCGUCUCCCUCCUAAGGAGAAGACUGCGGGUUCGAGUCCCGUACGGAACG

Variants of: B1
Test: yeast fitness relative to wild type (ratio to wild type); higher = fitter; tRNA-Arg(CCU), competitive growth, 37 C, YPD
In short: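 Variants of the tRNA-Arg(CCU) gene were chemically synthesised with a 3% per-site mutation rate across 69 sites and placed at the native genomic locus in Saccharomyces cerevisiae. Six parallel replicates of the pooled strains were competed in YPD at 37°C for 24 hours, and gene amplicons from the start and end populations were read by 100-nucleotide paired-end sequencing. Darwinian fitness relative to wild type was derived from changes in genotype frequencies. Genotypes required ≥ 100 starting reads, and estimates < 0.5 were set to 0.5.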
In the case of GUUCCGUUCGCGAAAUGGUAACGCAUCUCCCUCCUAAGGCGAAGACUGCGGGUUCGCGUCUCGUACAGAACG [G9C U13A G25A A40C A57C C61U G67A], the yeast fitness is reported as at most 0.5.
In the case of GUUCCGUUCGCGUAAUGGUAACGCGUCUCCCUCCUAAGGAGAAGACUGCGGGUUCGAGUCUCGUAGGGAACG [G9C C61U C66G], the yeast fitness is reported as at most 0.5.
With GUUCCGUUCGCGUAAUGGCAACGCGUCUCCCUCCUAAGGUGAAGACUGCGGGUUCGUGUCCCGUACGGAACG [G9C U19C A40U A57U] the yeast fitness was at most 0.5.
GUUCCGUUCGCGUAAUGGUAACGCGUCUCCCUCCUAAGGAGAAGACUACGGGUUCGAGUCCCGUACGGCACG [G9C G48A A69C] gave a yeast fitness of 0.627.
GUUCCGUUCGCGUAAUGGUAACGCAUCUCCCUCCUAAGGAGAAGACUGCGGGUUCGAGUCCCGUACGGAACG [G9C G25A] showed a yeast fitness of 0.721.
GUUCCGUUCGCGUAAUAGUAACGCGUUUCCCUCCUAAGGAGAAGACUGCGGGUUCGAGUCCCGUACGGAACG [G9C G17A C27U] gave a yeast fitness of at most 0.5.
GUUCCGUUCGCGUAAUGGUAACGCGCCUCCCUCCUAAGGAGAAGACUGCGGGUUCGAGUCACGUACAGAACG [G9C U26C C61A G67A] gave a yeast fitness of at most 0.5.
In the case of GUUCCGUUCGCGUAAUGGUAACGCGUCUCCCUCCUAAGGAGAAGACUGCGGGUUCGAGUCCCAUAUGGAACG [G9C G63A C66U], the yeast fitness is reported as at most 0.5.
GUUCCGUUCGCGUAAUGGAGACGCGUCUUCCUCCUAUGGAGAAGACUGCGGGUUCGAGUCCUGUACAGACCG [G9C U19A A20G C29U A37U C62U G67A A70C] showed a yeast fitness of at most 0.5.
Variant GUUCCGUUCGCGUAAGGGUAACGCGUCUCCCUCCUAAGGAGAAGACUGCGGGUUCGAGUCCCGUACGGAUCG [G9C U16G A70U] has a yeast fitness of at most 0.5.
With GUUCCGUUCGCAUAAUGGUACCGCGACUCCCUCCUAAGCAGAAGACUGCGGGUUCGAGUCCCGUACGGAACG [G9C G12A A21C U26A G39C] the yeast fitness was 0.632.
GUUCCGUUCGCGUAAUGGUAACGCGUCUCCCUCCUAAGGAGAAGACUGCGGGUUAGAGUCUCGUACGGAACG [G9C C55A C61U] gave a yeast fitness of at most 0.5.
For GUUCCGUUCGCAUAAUGGUAACGCGUCUCCCUCCUAAGGAGAAGACUCCGGGUUCGAGUCCAGUACGGAACG [G9C G12A G48C C62A], the yeast fitness was at most 0.5.
For GUUCCGUUCGCGCAAUGGUGACGCGUCUCCGUCCUAAGGAGAAGACUGCGGGUUCGGGUCCCGUACGGAACG [G9C U13C A20G C31G A57G], the yeast fitness was at most 0.5.
Work on GUUCCGUUCCCGUAAUGGUAACGCGUCUGCCUCCUAAGGAGAAGAAUGCGGGUUCGAGUCCCGUACGGAACG [G9C G10C C29G C46A] yielded a yeast fitness of 0.59.
GUUCCGUUCGCGGAAUGGUAACGCGUCUCCCUCCUAACGAGAAGGCUGCGGGUUCGAGUCCGGUACGGAACG [G9C U13G G38C A45G C62G] gave a yeast fitness of at most 0.5.
GUUCCGUUCGCGUAAGGGUAACGCGUCUCCCCCCUACGGAGAAGACUGCGGGUUCGAGUCCCGUACGGAACG [G9C U16G U32C A37C] gave a yeast fitness of at most 0.5.
Work on GUUCCGUUCGCGCAAUGGUAACGCGUCUCCGUCCUAAGGAGAAGACUGCGGGUUCGAGUCCCGUUCGGAACG [G9C U13C C31G A65U] yielded a yeast fitness of at most 0.5.
Variant GUUCCGUUCGCGCAAUGGUAACGCGUCUCCCUCCUAAGGAGAAGACUGCGGGUUUGCGUCCCGUACGGAACG [G9C U13C C55U A57C] has a yeast fitness of at most 0.5.
Variant GUUCCGUUCGCCUGAUGGUCACGCGUCUCCCUCCUAAGGAGAAGACUGCGGGUUCGAGUCCCGUACCGAACG [G9C G12C A14G A20C G67C] has a yeast fitness of at most 0.5.
Variant GUUCCGUUCGCAUAAUGGUAACGCGUCUACCUCCUAAAGAGAAGACUGCGGGUUCGAGUCCCGUACGGAACG [G9C G12A C29A G38A] has a yeast fitness of at most 0.5.
With GUUCCGUUCGCGUAAUGGUAACGCGUCUCCCUCCUAAGGAGAAGACUGCGGGUUCGAGUCCCGUACGCAACG [G9C G68C] the yeast fitness was 0.777.
Variant GUUCCGUUCGCGUAAUGGUAACGCGUCUCCCUCCUAAGGAGAAGACUGCGGGUUCGAGUCCCGUACCGAACG [G9C G67C] has a yeast fitness of 0.746.
GUUCCGUUCGCGUAAUGGUAACGCGUCUCCCUCCUAAAGAGAAGACUGCGGGUUCGAGUCCCGUGCGGAACG [G9C G38A A65G] gave a yeast fitness of 0.519.
For GUUCCGUUCGCGUAAUGGUAACGCGCCUCCCUCCUAAGGAGAAGACUGCGGGUUCGAGUCCCGUACGGAACG [G9C U26C], the yeast fitness was 0.612.
With GUUCCGUUCGCGUAAUGGUAACGCGUCUCCCUCCUAAGGAGAAGACUGCGGUUUCGAGUCCCGUACGGAACG [G9C G52U] the yeast fitness was 0.502.
GUUCCGUUCGCGUAAUGGUAACCCGUCUUCCUCCUCAGGAGAAGACUGGGGGUUCGAGUCCCGUACGGAACG [G9C G23C C29U A36C C49G] showed a yeast fitness of at most 0.5.
GUUCCGUUCGCGUAAUCGUAACGCGUCUCCCUCCUAAGCAGAAGACUGCGGGUUCGAGUCCCGUACGGAUCG [G9C G17C G39C A70U] showed a yeast fitness of at most 0.5.
Variant GUUCCGUUCGCGUAAUGCUAACGCGUCUCCCUCCUAAGGAGAAGACUGGGGGUUCGAGUCCCAUUCGGAACG [G9C G18C C49G G63A A65U] has a yeast fitness of at most 0.5.
With GUUCCGUUCGCGUAAUGGUAACGCGUCUCCCUCCUAAGGAGAAGACUGCCGGUUCGAGUCCCGUACGGAACG [G9C G50C] the yeast fitness was 0.514.
For GUUCCGUUCGCGUAACGGUAACGCGUCUCUCUCCUAAGGAGAAGACUGCGGGUUCGAGUCCCGUACGGAACG [G9C U16C C30U], the yeast fitness was 0.506.
For GUUCCGUUCGCGUAAGGGUAACGCGUCUCCCUCCUAAGGAGAAGACUGCGGGUUCGAGUCCCGUAGGGAACG [G9C U16G C66G], the yeast fitness was at most 0.5.
GUUCCGUUCGCGUAAUGGUAACGCGUCUCCCUCCUAAGGAGAAGACUGCGGGUUCGAGUCGCCUACGGAACG [G9C C61G G63C] showed a yeast fitness of at most 0.5.
GUUCCGUUCCCGUAAUGGUAACGCGUCUCCCUCCUAAGGAGAAGACUGCGGGUUCGAGUCCCGUACGGAACG [G9C G10C] gave a yeast fitness of 0.68.
With GUUCCGUUCGCGUAAUGGUAACGCGUCUCCCUCCUAAGGAGAAGACUGCGGGUUUGAGUCCCGUACGGAACG [G9C C55U] the yeast fitness was 0.635.
In the case of GUUCCGUUCGCGAAAUGGUAACGCGUCUCCCUCCUAAGGAAAAGACUGCGGGUUCGAGUCCUGUACGGAACG [G9C U13A G41A C62U], the yeast fitness is reported as at most 0.5.
Work on GUUCCGUUCGCGUAAUAGUAACGCGUUUCCCUCCUAAGGAGAAGACUGCGGGUACGAGUCCCGUACGGAACG [G9C G17A C27U U54A] yielded a yeast fitness of at most 0.5.
